# Experimental data reported in ChEMBL document CHEMBL3580633, “Benzoxaborole antimalarial agents. Part 4. Discovery of potent 6-(2-(alkoxycarbonyl)pyrazinyl-5-oxy)-1,3-dihydro-1-hydroxy-2,1-benzoxaboroles” (J Med Chem, 2015).
# Tested on: Plasmodium berghei
# Experiment: Antiplasmodial activity against Plasmodium berghei infected in Swiss Webster mouse assessed as mouse survival at 3 mg/kg, po dosed once daily for 4 consecutive days beginning 1 hr after initial infection and measured on day 7 post infection by Giemsa staining method
# Format: functional
# Conditions: not given
# Procedure, shortened: (§1)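 Female Swiss Webster mice (about 20 g) infected ip with 6 × 10^6 P. berghei-infected erythrocytes. Oral gavage once daily for 4 days, starting 1 h after infection. Vehicle PEG300/propylene glycol/water (55/25/20 by weight). Giemsa-smear parasitemia counted daily from day 4. Mice euthanised above 50% parasitemia. Survival followed to day 21, 5 mice per dose, chloroquine 30 mg/kg as reference.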
row,Structure (SMILES),survival at 3 mg/kg [%]
1,O=C(O)c1cnc(Oc2ccc3c(c2)B(O)OC3)cn1,60
2,NC(=O)c1cnc(Oc2ccc3c(c2)B(O)OC3)cn1,80

# Tested on: Plasmodium berghei
# Experiment: Antiplasmodial activity against Plasmodium berghei infected in Swiss Webster mouse assessed as mouse survival at 11 mg/kg, po dosed once daily for 4 consecutive days beginning 1 hr after initial infection and measured on day 6 post infection by Giemsa staining method
# Format: functional
# Conditions: not given
# Procedure, shortened: as §1
row,Structure (SMILES),survival at 11 mg/kg [%]
1,O=C(O)c1cnc(Oc2ccc3c(c2)B(O)OC3)cn1,100
2,NC(=O)c1cnc(Oc2ccc3c(c2)B(O)OC3)cn1,100

# Tested on: Plasmodium berghei
# Experiment: Antiplasmodial activity against Plasmodium berghei infected in Swiss Webster mouse assessed as mouse survival at 33 mg/kg, po dosed once daily for 4 consecutive days beginning 1 hr after initial infection and measured on day 4 post infection by Giemsa staining method
# Format: functional
# Conditions: not given
# Procedure, shortened: (§2)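 Female Swiss Webster mice (about 20 g) were infected ip with 6 × 10^6 P. berghei-infected erythrocytes from a donor mouse. They were dosed by oral gavage once daily for 4 days, starting 1 h post-infection, in PEG 300/propylene glycol/water (55/25/20 by weight). Parasitemia was read daily on Giemsa smears from day 4, and mice were euthanized above 50% parasitemia. Percent survival was tracked to 21 days.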
row,Structure (SMILES),survival at 33 mg/kg [%]
1,O=C(O)c1cnc(Oc2ccc3c(c2)B(O)OC3)cn1,100
2,NC(=O)c1cnc(Oc2ccc3c(c2)B(O)OC3)cn1,100

# Tested on: Plasmodium falciparum
# Experiment: Antimalarial activity against chloroquine-resistant Plasmodium falciparum W2 cultured in human erythrocytes assessed as inhibition of parasite growth incubated for 48 hrs by YOYO-1 staining based flow cytometry
# Format: functional, organism-based
# Conditions: W2, 48 h
row,Structure (SMILES),IC50 [nM]
1,O=C(O)c1cnc(Oc2ccc3c(c2)B(O)OC3)cn1,150
2,NC(=O)c1cnc(Oc2ccc3c(c2)B(O)OC3)cn1,210

# Tested on: Plasmodium berghei
# Experiment: Antiplasmodial activity against Plasmodium berghei infected in Swiss Webster mouse assessed as mouse survival at 11 mg/kg, po dosed once daily for 4 consecutive days beginning 1 hr after initial infection and measured on day 8 post infection by Giemsa staining method
# Format: functional
# Conditions: not given
# Procedure, shortened: as §1
row,Structure (SMILES),survival at 11 mg/kg [%]
1,O=C(O)c1cnc(Oc2ccc3c(c2)B(O)OC3)cn1,60
2,NC(=O)c1cnc(Oc2ccc3c(c2)B(O)OC3)cn1,100

# Tested on: Plasmodium berghei
# Experiment: Antiplasmodial activity against Plasmodium berghei infected in Swiss Webster mouse assessed as mouse survival at 33 mg/kg, po dosed once daily for 4 consecutive days beginning 1 hr after initial infection and measured on day 6 post infection by Giemsa staining method
# Format: functional
# Conditions: not given
# Procedure, shortened: as §2
row,Structure (SMILES),survival at 33 mg/kg [%]
1,O=C(O)c1cnc(Oc2ccc3c(c2)B(O)OC3)cn1,100
2,NC(=O)c1cnc(Oc2ccc3c(c2)B(O)OC3)cn1,100

# Tested on: Plasmodium berghei
# Experiment: Antiplasmodial activity against Plasmodium berghei infected in Swiss Webster mouse assessed as mouse survival at 1 mg/kg, po dosed once daily for 4 consecutive days beginning 1 hr after initial infection and measured on day 5 post infection by Giemsa staining method
# Format: functional
# Conditions: not given
# Procedure, shortened: as §1
row,Structure (SMILES),survival at 1 mg/kg [%]
1,O=C(O)c1cnc(Oc2ccc3c(c2)B(O)OC3)cn1,100
2,NC(=O)c1cnc(Oc2ccc3c(c2)B(O)OC3)cn1,100

# Tested on: Plasmodium berghei
# Experiment: Antiplasmodial activity against Plasmodium berghei infected in Swiss Webster mouse assessed as mouse survival at 33 mg/kg, po dosed once daily for 4 consecutive days beginning 1 hr after initial infection and measured on day 7 post infection by Giemsa staining method
# Format: functional
# Conditions: not given
# Procedure, shortened: as §2
row,Structure (SMILES),survival at 33 mg/kg [%]
1,O=C(O)c1cnc(Oc2ccc3c(c2)B(O)OC3)cn1,100
2,NC(=O)c1cnc(Oc2ccc3c(c2)B(O)OC3)cn1,100

# Tested on: Plasmodium berghei
# Experiment: Antiplasmodial activity against Plasmodium berghei infected in Swiss Webster mouse assessed as mouse survival at 100 mg/kg, po dosed once daily for 4 consecutive days beginning 1 hr after initial infection and measured on day 7 post infection by Giemsa staining method
# Format: functional
# Conditions: not given
# Procedure, shortened: as §1
row,Structure (SMILES),survival at 100 mg/kg [%]
1,O=C(O)c1cnc(Oc2ccc3c(c2)B(O)OC3)cn1,100
2,NC(=O)c1cnc(Oc2ccc3c(c2)B(O)OC3)cn1,100

# Tested on: Plasmodium berghei
# Experiment: Antiplasmodial activity against Plasmodium berghei infected in Swiss Webster mouse assessed as mouse survival at 3 mg/kg, po dosed once daily for 4 consecutive days beginning 1 hr after initial infection and measured on day 4 post infection by Giemsa staining method
# Format: functional
# Conditions: not given
# Procedure, shortened: as §1
row,Structure (SMILES),survival at 3 mg/kg [%]
1,O=C(O)c1cnc(Oc2ccc3c(c2)B(O)OC3)cn1,100
2,NC(=O)c1cnc(Oc2ccc3c(c2)B(O)OC3)cn1,100

# Tested on: Plasmodium berghei
# Experiment: Antiplasmodial activity against Plasmodium berghei infected in Swiss Webster mouse assessed as mouse survival at 1 mg/kg, po dosed once daily for 4 consecutive days beginning 1 hr after initial infection and measured on day 9 post infection by Giemsa staining method
# Format: functional
# Conditions: not given
# Procedure, shortened: as §1
row,Structure (SMILES),survival at 1 mg/kg [%]
1,O=C(O)c1cnc(Oc2ccc3c(c2)B(O)OC3)cn1,0
2,NC(=O)c1cnc(Oc2ccc3c(c2)B(O)OC3)cn1,0

# Tested on: Plasmodium berghei
# Experiment: Antiplasmodial activity against Plasmodium berghei infected in Swiss Webster mouse assessed as mouse survival at 100 mg/kg, po dosed once daily for 4 consecutive days beginning 1 hr after initial infection and measured on day 8 post infection by Giemsa staining method
# Format: functional
# Conditions: not given
# Procedure, shortened: as §1
row,Structure (SMILES),survival at 100 mg/kg [%]
1,O=C(O)c1cnc(Oc2ccc3c(c2)B(O)OC3)cn1,100
2,NC(=O)c1cnc(Oc2ccc3c(c2)B(O)OC3)cn1,100

# Tested on: Plasmodium berghei
# Experiment: Antiplasmodial activity against Plasmodium berghei infected in Swiss Webster mouse assessed as mouse survival at 100 mg/kg, po dosed once daily for 4 consecutive days beginning 1 hr after initial infection and measured on day 9 post infection by Giemsa staining method
# Format: functional
# Conditions: not given
# Procedure, shortened: as §1
row,Structure (SMILES),survival at 100 mg/kg [%]
1,O=C(O)c1cnc(Oc2ccc3c(c2)B(O)OC3)cn1,60
2,NC(=O)c1cnc(Oc2ccc3c(c2)B(O)OC3)cn1,60

# Tested on: Plasmodium berghei
# Experiment: Antiplasmodial activity against Plasmodium berghei infected in Swiss Webster mouse assessed as […] dosed orally once daily for 4 consecutive days beginning 1 hr after initial infection and measured on day 4 after onset of treatment by Giemsa staining method
# Format: functional
# Conditions: po
# Procedure, shortened: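 In the P. berghei model, female Swiss Webster mice were infected ip with 6 × 10^6 infected erythrocytes. They were gavaged once daily for 4 days from 1 h post-infection, in PEG 300/propylene glycol/water (55/25/20 by weight), with 5 mice per dose. Parasitemia was counted on Giemsa smears. ED90 is the dose reducing parasitemia 90% versus vehicle controls 4 days after therapy began, fitted by nonlinear regression.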
row,Structure (SMILES),ED90 [mg/kg]
1,O=C(O)c1cnc(Oc2ccc3c(c2)B(O)OC3)cn1,30.3
2,NC(=O)c1cnc(Oc2ccc3c(c2)B(O)OC3)cn1,38.7

# Tested on: Plasmodium berghei
# Experiment: Antiplasmodial activity against Plasmodium berghei infected in Swiss Webster mouse assessed as mouse survival at 100 mg/kg, po dosed once daily for 4 consecutive days beginning 1 hr after initial infection and measured on day 6 post infection by Giemsa staining method
# Format: functional
# Conditions: not given
# Procedure, shortened: as §1
row,Structure (SMILES),survival at 100 mg/kg [%]
1,O=C(O)c1cnc(Oc2ccc3c(c2)B(O)OC3)cn1,100
2,NC(=O)c1cnc(Oc2ccc3c(c2)B(O)OC3)cn1,100

# Tested on: Plasmodium berghei
# Experiment: Antiplasmodial activity against Plasmodium berghei infected in Swiss Webster mouse assessed as mouse survival at 1 mg/kg, po dosed once daily for 4 consecutive days beginning 1 hr after initial infection and measured on day 8 post infection by Giemsa staining method
# Format: functional
# Conditions: not given
# Procedure, shortened: as §1
row,Structure (SMILES),survival at 1 mg/kg [%]
1,O=C(O)c1cnc(Oc2ccc3c(c2)B(O)OC3)cn1,40
2,NC(=O)c1cnc(Oc2ccc3c(c2)B(O)OC3)cn1,40

# Tested on: Plasmodium berghei
# Experiment: Antiplasmodial activity against Plasmodium berghei infected in Swiss Webster mouse assessed as mouse survival at 33 mg/kg, po dosed once daily for 4 consecutive days beginning 1 hr after initial infection and measured on day 9 post infection by Giemsa staining method
# Format: functional
# Conditions: not given
# Procedure, shortened: as §2
row,Structure (SMILES),survival at 33 mg/kg [%]
1,O=C(O)c1cnc(Oc2ccc3c(c2)B(O)OC3)cn1,40
2,NC(=O)c1cnc(Oc2ccc3c(c2)B(O)OC3)cn1,60

# Tested on: Plasmodium berghei
# Experiment: Antiplasmodial activity against Plasmodium berghei infected in Swiss Webster mouse assessed as mouse survival at 11 mg/kg, po dosed once daily for 4 consecutive days beginning 1 hr after initial infection and measured on day 7 post infection by Giemsa staining method
# Format: functional
# Conditions: not given
# Procedure, shortened: as §1
row,Structure (SMILES),survival at 11 mg/kg [%]
1,O=C(O)c1cnc(Oc2ccc3c(c2)B(O)OC3)cn1,100
2,NC(=O)c1cnc(Oc2ccc3c(c2)B(O)OC3)cn1,100

# Tested on: Plasmodium falciparum
# Experiment: Antimalarial activity against chloroquine-sensitive Plasmodium falciparum 3D7 cultured in human erythrocytes incubated for 48 hrs by [3H]-hypoxanthine incorporation assay
# Format: functional, organism-based
# Conditions: not given
# Procedure, shortened: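 3D7 parasites in human erythrocytes, RPMI-1640 with 0.5% Albumax II, […], 37 °C, 5% O2/5% CO2. Asynchronous cultures (0.5% parasitemia, 2% hematocrit) given 3-fold serial dilutions for 24 h. [3H]hypoxanthine then added for a further 24 h, and incorporation counted by scintillation. Normalised to drug-free infected cells. IC50 from at least three independent experiments.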
row,Structure (SMILES),IC50 [nM]
1,NC(=O)c1cnc(Oc2ccc3c(c2)B(O)OC3)cn1,350

# Tested on: Jurkat
# Experiment: Cytotoxicity against human Jurkat cells incubated for 72 hrs by MTT assay
# Format: cell-based
# Conditions: not given
row,Structure (SMILES),IC50 [nM]
1,O=C(O)c1cnc(Oc2ccc3c(c2)B(O)OC3)cn1,> 100000
2,NC(=O)c1cnc(Oc2ccc3c(c2)B(O)OC3)cn1,48200

# Tested on: Plasmodium berghei
# Experiment: Antiplasmodial activity against Plasmodium berghei infected in Swiss Webster mouse assessed as mouse survival at 1 mg/kg, po dosed once daily for 4 consecutive days beginning 1 hr after initial infection and measured on day 6 post infection by Giemsa staining method
# Format: functional
# Conditions: not given
# Procedure, shortened: as §1
row,Structure (SMILES),survival at 1 mg/kg [%]
1,O=C(O)c1cnc(Oc2ccc3c(c2)B(O)OC3)cn1,100
2,NC(=O)c1cnc(Oc2ccc3c(c2)B(O)OC3)cn1,100

# Tested on: Plasmodium berghei
# Experiment: Antiplasmodial activity against Plasmodium berghei infected in Swiss Webster mouse assessed as mouse survival at 1 mg/kg, po dosed once daily for 4 consecutive days beginning 1 hr after initial infection and measured on day 4 post infection by Giemsa staining method
# Format: functional
# Conditions: not given
# Procedure, shortened: as §1
row,Structure (SMILES),survival at 1 mg/kg [%]
1,O=C(O)c1cnc(Oc2ccc3c(c2)B(O)OC3)cn1,100
2,NC(=O)c1cnc(Oc2ccc3c(c2)B(O)OC3)cn1,100

# Tested on: Plasmodium berghei
# Experiment: Antiplasmodial activity against Plasmodium berghei infected in Swiss Webster mouse assessed as mouse survival at 3 mg/kg, po dosed once daily for 4 consecutive days beginning 1 hr after initial infection and measured on day 8 post infection by Giemsa staining method
# Format: functional
# Conditions: not given
# Procedure, shortened: as §1
row,Structure (SMILES),survival at 3 mg/kg [%]
1,O=C(O)c1cnc(Oc2ccc3c(c2)B(O)OC3)cn1,20
2,NC(=O)c1cnc(Oc2ccc3c(c2)B(O)OC3)cn1,60

# Tested on: Plasmodium berghei
# Experiment: Antiplasmodial activity against Plasmodium berghei infected in Swiss Webster mouse assessed as mouse survival at 3 mg/kg, po dosed once daily for 4 consecutive days beginning 1 hr after initial infection and measured on day 6 post infection by Giemsa staining method
# Format: functional
# Conditions: not given
# Procedure, shortened: as §1
row,Structure (SMILES),survival at 3 mg/kg [%]
1,O=C(O)c1cnc(Oc2ccc3c(c2)B(O)OC3)cn1,100
2,NC(=O)c1cnc(Oc2ccc3c(c2)B(O)OC3)cn1,100
